Fewer inactive variants are shown than the library holds.
B1: tRNA (parent)
chain: GUUCCGUUGGCGUAAUGGUAACGCGUCUCCCUCCUAAGGAGAAGACUGCGGGUUCGAGUCCCGUACGGAACG

Variants of: B1
Assay: yeast fitness relative to wild type (ratio to wild type); higher = fitter; tRNA-Arg(CCU), competitive growth, 37 C, YPD
Outline: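 Variants of the tRNA-Arg(CCU) gene, chemically synthesised with a 3% per-site mutation rate at 69 sites, were placed at the native genomic locus in Saccharomyces cerevisiae. The pooled strains were competed in YPD at 37°C for 24 hours in six parallel replicates. Gene amplicons from the start population and from each end population were read by 100-nucleotide paired-end sequencing. Darwinian fitness relative to wild type came from changes in genotype frequencies; genotypes needed ≥ 100 starting reads, and estimates < 0.5 were set to 0.5.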

Which yeast fitness does the source give for A14G C22U C34U U35A C55A here?
Its yeast fitness is no more than 0.5.

Which yeast fitness does the source give for G41A G50C here?
Its yeast fitness is 0.676.

With C22A C33G A43C C49U U64C as the variant, how does the yeast fitness read?
Its yeast fitness is no more than 0.5.

For C5A C24G U26A C29G U32A G48A C66G G67U, which yeast fitness is on record?
Its yeast fitness is no more than 0.5.

For C30U A69G, which yeast fitness is on record?
Its yeast fitness is 0.947.

Which yeast fitness does the source give for G6A C11G A21G C27G C29U U35G A70C here?
Its yeast fitness is no more than 0.5.

Which yeast fitness does the source give for C4A G23A U28A G48A A70C here?
The yeast fitness was no more than 0.5.

Which yeast fitness does the source give for U7C C22G C24A G25C C66G here?
The yeast fitness was no more than 0.5.

For C5G G17U A45U G68C, which yeast fitness is on record?
Its yeast fitness is no more than 0.5.

For A15G G44A G50C, which yeast fitness is on record?
Its yeast fitness is no more than 0.5.

Which yeast fitness does the source give for U2C C27U C31U U32G C55A G63A here?
The yeast fitness was 0.645.

For A21G A45C C49U C55U, which yeast fitness is on record?
The yeast fitness was 0.531.

Which yeast fitness does the source give for G38A A43C A65C here?
Its yeast fitness is no more than 0.5.

Which yeast fitness does the source give for U28C U32C C46G here?
The yeast fitness was 0.722.

With C33G U53C as the variant, how does the yeast fitness read?
Its yeast fitness is no more than 0.5.

Which yeast fitness does the source give for U35A C55U A65G here?
Its yeast fitness is no more than 0.5.

For C4G G18C C24G C29G, which yeast fitness is on record?
The yeast fitness was no more than 0.5.

For C4U G12C C49G, which yeast fitness is on record?
The yeast fitness was 0.533.

With U13C C33G A40G U59A as the variant, how does the yeast fitness read?
The yeast fitness was no more than 0.5.

Which yeast fitness does the source give for G9A G52A here?
The yeast fitness was 0.687.

For C27G A37C A57C, which yeast fitness is on record?
The yeast fitness was no more than 0.5.

With U3A C5A G6C A15G U16A U26G G38C U54A as the variant, how does the yeast fitness read?
Its yeast fitness is no more than 0.5.

Which yeast fitness does the source give for G12C C24U here?
Its yeast fitness is 0.651.

For U16C A40C A57U G68A, which yeast fitness is on record?
Its yeast fitness is 0.641.

Which yeast fitness does the source give for C27G C31G A43C here?
The yeast fitness was 0.545.

For A14G C30A C34A A43C C60G C62A, which yeast fitness is on record?
The yeast fitness was no more than 0.5.

With C11G A14U C22A C29G C34A as the variant, how does the yeast fitness read?
Its yeast fitness is no more than 0.5.

For C4G C31U G48C, which yeast fitness is on record?
The yeast fitness was 0.647.

With A20U C55G G58C as the variant, how does the yeast fitness read?
The yeast fitness was no more than 0.5.

With U2A C5U A69C as the variant, how does the yeast fitness read?
Its yeast fitness is 0.687.

For A42C A43U G67C, which yeast fitness is on record?
The yeast fitness was no more than 0.5.

For C5A U28G A42U, which yeast fitness is on record?
The yeast fitness was no more than 0.5.

With U26G U28A A43G C61U G67A as the variant, how does the yeast fitness read?
The yeast fitness was 0.599.

With G9A A40G U64C as the variant, how does the yeast fitness read?
Its yeast fitness is 0.722.

Which yeast fitness does the source give for U2C C5G C46U here?
Its yeast fitness is 0.872.

With U3A G17C C29U as the variant, how does the yeast fitness read?
Its yeast fitness is no more than 0.5.

For G23A C55U A57C G58A, which yeast fitness is on record?
Its yeast fitness is no more than 0.5.

For G18A C22G C24G, which yeast fitness is on record?
Its yeast fitness is no more than 0.5.

For C5A C34A C46U A57G, which yeast fitness is on record?
The yeast fitness was no more than 0.5.

With A14G G25A C30A as the variant, how does the yeast fitness read?
Its yeast fitness is 0.563.

For A14C C34U A36G G39C, which yeast fitness is on record?
Its yeast fitness is 0.535.

Which yeast fitness does the source give for U3A C61U here?
The yeast fitness was 0.924.

Which yeast fitness does the source give for U47C C62G A65C here?
The yeast fitness was no more than 0.5.

For C11G G12A A42U C61A A65U, which yeast fitness is on record?
The yeast fitness was 0.528.

With A42U A65C as the variant, how does the yeast fitness read?
The yeast fitness was 0.81.

For U7A U8A G25A G67C, which yeast fitness is on record?
Its yeast fitness is no more than 0.5.

For G9C C27U U47G G50A, which yeast fitness is on record?
The yeast fitness was no more than 0.5.

Which yeast fitness does the source give for U2G C4U G23C here?
The yeast fitness was 0.567.

For G6A C27U A45C U59C C62U, which yeast fitness is on record?
Its yeast fitness is no more than 0.5.

Which yeast fitness does the source give for G41A G58A here?
Its yeast fitness is 1.

With C11U C27A U54G as the variant, how does the yeast fitness read?
The yeast fitness was no more than 0.5.

Which yeast fitness does the source give for C29G C33G G41C G67C here?
The yeast fitness was no more than 0.5.

For G52A A57C A69U, which yeast fitness is on record?
The yeast fitness was 0.565.

For G9A G51C G52C, which yeast fitness is on record?
The yeast fitness was no more than 0.5.

With C11A G23A G63C as the variant, how does the yeast fitness read?
Its yeast fitness is 0.551.

Which yeast fitness does the source give for A21C C24A C33A G48C here?
The yeast fitness was 0.579.

With C4U U8A G48A C55U as the variant, how does the yeast fitness read?
Its yeast fitness is no more than 0.5.

Which yeast fitness does the source give for C4U C27U G39C U47A here?
Its yeast fitness is no more than 0.5.

Which yeast fitness does the source give for U2A G50C U59C C60A here?
Its yeast fitness is 0.877.

Which yeast fitness does the source give for A37G G58A here?
Its yeast fitness is 0.976.

With G12A C30G A65U as the variant, how does the yeast fitness read?
The yeast fitness was no more than 0.5.

For A15U G52C A65U G67C, which yeast fitness is on record?
The yeast fitness was no more than 0.5.

Which yeast fitness does the source give for C24G C34U U35A C55U here?
Its yeast fitness is no more than 0.5.

For G23A U59A, which yeast fitness is on record?
The yeast fitness was 0.791.

Which yeast fitness does the source give for U7A U26G U32G A42U A45G A69U here?
The yeast fitness was no more than 0.5.

With C24U G25A C30U C46A A69U as the variant, how does the yeast fitness read?
The yeast fitness was 0.611.

For C27G A45U, which yeast fitness is on record?
Its yeast fitness is 0.656.

Which yeast fitness does the source give for C24G C31G G68C here?
Its yeast fitness is no more than 0.5.

Which yeast fitness does the source give for U13A U26G C27A G39C A42G G51C C66U A69U here?
The yeast fitness was no more than 0.5.

For G10A C55U C61A, which yeast fitness is on record?
Its yeast fitness is no more than 0.5.

For G12C A40G G50U C62U, which yeast fitness is on record?
The yeast fitness was no more than 0.5.

With C5G A43G A70G as the variant, how does the yeast fitness read?
The yeast fitness was 0.537.

For U19C A37U C62A U64C, which yeast fitness is on record?
Its yeast fitness is 0.725.

With C5A C62U as the variant, how does the yeast fitness read?
Its yeast fitness is 0.954.

With G6A G44A U59A A69U as the variant, how does the yeast fitness read?
Its yeast fitness is no more than 0.5.

Which yeast fitness does the source give for C4G U7A C22U here?
The yeast fitness was no more than 0.5.

Which yeast fitness does the source give for U2C G51U G58C here?
Its yeast fitness is 0.548.

Which yeast fitness does the source give for U2G C29U here?
Its yeast fitness is 0.851.

For U3A C31G, which yeast fitness is on record?
Its yeast fitness is 0.845.

With A45U G63C as the variant, how does the yeast fitness read?
The yeast fitness was 0.542.

For U3C U59C A65C A69G, which yeast fitness is on record?
The yeast fitness was 0.593.

For G9A G44U, which yeast fitness is on record?
Its yeast fitness is 0.766.

With U28A C33G C49G G50U as the variant, how does the yeast fitness read?
The yeast fitness was no more than 0.5.

Which yeast fitness does the source give for U19A C30U G38C here?
The yeast fitness was 0.694.
